The test system of experiment [1] is DU-145. Nature of the experiment: Cytotoxicity against human DU145 cells incubated from day 2 to day 4 by CCK8 assay. It counts as functional, cell-based. In short, it runs like this:
(§1)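 Cells seeded at 2~4 × 10^4 per well and grown overnight in medium with 10% FBS at 37 °C, 5% CO2. Day 2: FBS starvation 4 h, then medium with graded compound concentrations. Day 4: CCK-8 added for 4 h more, absorbance read at 450 nm. IC50 from four-parameter logistic fit. Mean ± S.D. of three experiments run in triplicate.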

The test system of experiment [2] is HeLa. The experiment in a line: Cytotoxicity against human HeLa cells incubated from day 2 to day 4 by CCK8 assay. It counts as functional, cell-based. In short, it runs like this: as §1
Experiment [3] addresses T1, DNA topoisomerase 1 (Homo sapiens) (UniProt P11387).
T1 sequence (whole entry): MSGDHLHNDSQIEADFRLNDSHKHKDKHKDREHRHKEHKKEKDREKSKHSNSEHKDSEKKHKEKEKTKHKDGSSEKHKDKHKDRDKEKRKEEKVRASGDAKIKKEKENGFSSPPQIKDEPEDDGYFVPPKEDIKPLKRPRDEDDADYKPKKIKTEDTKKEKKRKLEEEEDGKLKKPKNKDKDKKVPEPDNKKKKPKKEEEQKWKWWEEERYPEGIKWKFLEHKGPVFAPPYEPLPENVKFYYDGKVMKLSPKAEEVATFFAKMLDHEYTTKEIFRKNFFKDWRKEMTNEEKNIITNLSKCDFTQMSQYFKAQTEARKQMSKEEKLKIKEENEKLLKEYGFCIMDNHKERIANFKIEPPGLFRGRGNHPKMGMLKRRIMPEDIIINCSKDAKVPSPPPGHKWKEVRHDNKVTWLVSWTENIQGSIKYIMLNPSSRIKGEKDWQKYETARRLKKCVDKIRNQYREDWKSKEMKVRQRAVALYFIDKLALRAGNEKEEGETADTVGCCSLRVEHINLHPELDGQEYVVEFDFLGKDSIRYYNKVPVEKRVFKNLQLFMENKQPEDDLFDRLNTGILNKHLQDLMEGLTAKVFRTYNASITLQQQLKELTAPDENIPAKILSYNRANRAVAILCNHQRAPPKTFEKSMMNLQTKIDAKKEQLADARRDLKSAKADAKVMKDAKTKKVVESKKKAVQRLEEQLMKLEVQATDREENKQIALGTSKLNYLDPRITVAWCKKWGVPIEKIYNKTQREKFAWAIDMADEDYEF
Nature of the experiment: Inhibition of human recombinant DNA topoisomerse 1 using pBR322 as substrate assessed as inhibition of conversion of supercoiled pBR322 to relaxed form at 20 uM after 30 mins by ethidium bromide staining-based electrophoresis analysis. In a few lines:
(§2)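 Relaxation of supercoiled pBR322 (100 ng) by 1 unit recombinant human topo I. Run at 37 °C for 30 min in 10 mM Tris-HCl pH 7.9, 150 mM NaCl, 0.1% BSA, 1 mM spermidine, 5% glycerol. Compounds from 20 mM DMSO stocks. Stopped with sarcosyl, then 1% agarose gel at 15 V for 7 h in TAE. Ethidium bromide stain, UV imaging, bands quantitated.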

Experiment [4] deals with DNA topoisomerase 2-alpha (Homo sapiens) (UniProt P11388). Nature of the experiment: Inhibition of human recombinant DNA topoisomerse 2 alpha using pBR322 as substrate assessed as inhibition of conversion of supercoiled pBR322 to relaxed form at 20 uM after 30 mins by ethidium bromide staining-based electrophoresis analysis. In a few lines:
(§3)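 Supercoiled pBR322 (200 ng) with 1 unit human topo IIα, 30 min at 30 °C. Buffer: 10 mM Tris-HCl pH 7.9, 50 mM NaCl, 5 mM MgCl2, 1 mM EDTA, 1 mM ATP, 15 μg/mL BSA. Stopped with EDTA. 1% agarose gel at 25 V for 4 h in TAE, ethidium bromide stain, supercoiled DNA quantitated under UV.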

Experiment [5] concerns the target T1, DNA topoisomerase 1 (Homo sapiens). Nature of the experiment: Inhibition of human recombinant DNA topoisomerse 1 using pBR322 as substrate assessed as inhibition of conversion of supercoiled pBR322 to relaxed form at 100 uM after 30 mins by ethidium bromide staining-based electrophoresis analysis. In short, it runs like this: as §2
The target in experiment [6] is DNA topoisomerase 2-alpha (Homo sapiens) (UniProt P11388). Nature of the experiment: Inhibition of human recombinant DNA topoisomerse 2 alpha using pBR322 as substrate assessed as inhibition of conversion of supercoiled pBR322 to relaxed form at 100 uM after 30 mins by ethidium bromide staining-based electrophoresis analysis. In a few lines: as §3
Experiment [7] has as its system HCT-15. Nature of the experiment: Cytotoxicity against human HCT15 cells incubated from day 2 to day 4 by CCK8 assay. The class given is functional, cell-based. In short, it runs like this:
as §1

Experiment [8] concerns T47D. Nature of the experiment: Cytotoxicity against human T47D cells incubated from day 2 to day 4 by CCK8 assay. It counts as functional, cell-based. In a few lines: as §1
On the technique in general: Formazan colour is commonly taken as a measure of viable cells.

Counter-ions that a name gives are not always drawn.

Chain of DNA topoisomerase 2-alpha (Homo sapiens) (P11388 whole entry): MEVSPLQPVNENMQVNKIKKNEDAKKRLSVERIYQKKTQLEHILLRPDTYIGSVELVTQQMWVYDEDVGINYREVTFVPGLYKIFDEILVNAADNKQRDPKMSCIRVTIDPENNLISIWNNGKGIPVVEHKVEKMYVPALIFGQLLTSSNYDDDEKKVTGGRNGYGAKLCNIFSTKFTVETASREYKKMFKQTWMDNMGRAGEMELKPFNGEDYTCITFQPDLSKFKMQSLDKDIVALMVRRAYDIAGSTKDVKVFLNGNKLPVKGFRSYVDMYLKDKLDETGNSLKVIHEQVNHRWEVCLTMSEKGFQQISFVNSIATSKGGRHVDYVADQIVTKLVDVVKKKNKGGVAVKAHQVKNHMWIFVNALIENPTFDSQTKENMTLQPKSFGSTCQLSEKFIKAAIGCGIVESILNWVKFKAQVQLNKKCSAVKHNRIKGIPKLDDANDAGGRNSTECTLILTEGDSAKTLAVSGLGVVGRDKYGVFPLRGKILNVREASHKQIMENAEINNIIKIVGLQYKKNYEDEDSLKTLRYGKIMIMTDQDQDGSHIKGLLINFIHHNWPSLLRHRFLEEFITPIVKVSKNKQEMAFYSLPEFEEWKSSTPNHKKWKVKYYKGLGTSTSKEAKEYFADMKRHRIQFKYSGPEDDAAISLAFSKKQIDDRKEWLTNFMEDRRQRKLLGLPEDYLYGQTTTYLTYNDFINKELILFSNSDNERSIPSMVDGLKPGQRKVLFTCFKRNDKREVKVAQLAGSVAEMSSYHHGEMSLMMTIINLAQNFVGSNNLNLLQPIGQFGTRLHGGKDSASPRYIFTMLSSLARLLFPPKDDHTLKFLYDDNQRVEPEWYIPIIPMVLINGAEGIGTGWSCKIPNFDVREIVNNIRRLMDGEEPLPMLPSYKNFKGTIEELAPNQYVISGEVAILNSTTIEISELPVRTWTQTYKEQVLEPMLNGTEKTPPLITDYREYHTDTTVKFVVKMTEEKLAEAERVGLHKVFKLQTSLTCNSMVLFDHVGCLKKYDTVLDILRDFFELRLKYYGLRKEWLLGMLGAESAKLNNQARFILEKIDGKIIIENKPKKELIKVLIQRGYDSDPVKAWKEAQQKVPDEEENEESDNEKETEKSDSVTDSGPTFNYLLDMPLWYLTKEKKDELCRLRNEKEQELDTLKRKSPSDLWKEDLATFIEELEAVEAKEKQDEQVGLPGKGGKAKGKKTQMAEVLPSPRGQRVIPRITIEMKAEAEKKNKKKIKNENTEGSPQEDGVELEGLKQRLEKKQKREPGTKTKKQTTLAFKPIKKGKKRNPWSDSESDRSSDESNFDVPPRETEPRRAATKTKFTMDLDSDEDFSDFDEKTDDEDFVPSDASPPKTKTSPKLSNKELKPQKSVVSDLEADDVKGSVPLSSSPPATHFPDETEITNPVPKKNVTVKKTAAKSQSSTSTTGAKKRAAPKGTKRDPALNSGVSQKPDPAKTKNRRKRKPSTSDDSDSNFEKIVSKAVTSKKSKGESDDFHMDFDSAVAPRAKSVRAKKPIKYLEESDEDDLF

A word on the IC50: it is the point on the concentration scale where inhibition reaches its midpoint. A low value points to greater potency in that assay. Broadly, the inhibition is the drop in the measured response relative to a control, in per cent. Take `Oc1cccc(-c2cc(-c3ccco3)c3c(n2)-c2ccccc2C3)c1`: the IC50 stood at 4.38 µM in experiment [1], 3.66 µM in experiment [2], 1.59 µM in experiment [7] and 6.74 µM in experiment [8]. Also, the inhibition in experiment [3] stood at 5.5%; in experiment [4], 44.5%; in experiment [5], 59.7%; in experiment [6], 78.2%.

As for `Oc1ccccc1-c1cc(-c2ccco2)c2c(n1)-c1ccccc1C2`, the IC50 in experiment [1], in experiment [2], in experiment [7] and in experiment [8] was greater than 50 µM in each case. Moreover, the inhibition in experiment [3] was 2.4%; in experiment [5], 58.3%; in experiment [6] it was 11.7%.

On to `c1ccc(-c2cc(-c3ccco3)c3c(n2)-c2ccccc2C3)cc1`, for which the IC50 was 5 µM in experiment [1], 1.42 µM in experiment [2], 11.2 µM in experiment [7] and 10.6 µM in experiment [8]. The inhibition in experiment [3] amounted to 8.7%; in experiment [4], 25.9%; in experiment [5], 73%; in experiment [6], 44.5%.

On to `Oc1ccc(-c2cc(-c3ccco3)c3c(n2)-c2ccccc2C3)cc1`, for which the IC50 in experiment [1], in experiment [2], in experiment [7] and in experiment [8] was greater than 50 µM in each case. In addition, the inhibition is 2.7% in experiment [3], 44.2% in experiment [4], 54.8% in experiment [5] and 59.9% in experiment [6].

Regarding `Oc1ccc(-c2cc(-c3cccs3)c3c(n2)-c2ccccc2C3)cc1`, the IC50 in experiment [1], in experiment [2], in experiment [7] and in experiment [8] was greater than 50 µM throughout. Further, the inhibition worked out at 0% in experiment [3], 21.4% in experiment [4], 69.1% in experiment [5] and 40.1% in experiment [6].

`Oc1cccc(-c2cc(-c3ccncc3)c3c(n2)-c2ccccc2C3)c1`: the concentration for half-maximal inhibition (IC50) in experiment [1], in experiment [2], in experiment [7] and in experiment [8] was greater than 50 µM throughout. Moreover, the results for the inhibition in experiment [3], in experiment [5] and in experiment [6] were 1.5%, 49.8% and 8.4%, respectively.

Consider `Oc1ccc(-c2cc(-c3ccncc3)c3c(n2)-c2ccccc2C3)cc1`, for which the half-inhibitory concentration (IC50) in experiment [1], in experiment [2], in experiment [7] and in experiment [8] was greater than 50 µM each time. Also, the inhibition is 0.7% in experiment [3], 72.4% in experiment [5] and 27.1% in experiment [6].

With `Oc1cccc(-c2cc(-c3ccsc3)c3c(n2)-c2ccccc2C3)c1`, the IC50 in experiment [1] came out at 2.3 µM; in experiment [2], 1.74 µM; in experiment [7], 6.73 µM; in experiment [8], 0.94 µM. Besides, the inhibition in experiment [3] came to 0%; in experiment [4], 37%; in experiment [5], 76.9%; in experiment [6], 77.2%.

In the case of `Oc1cccc(-c2cc(-c3ccccn3)c3c(n2)-c2ccccc2C3)c1`, the 50% inhibitory concentration (IC50) is greater than 50 µM in experiment [1], 3.09 µM in experiment [2], greater than 50 µM in experiment [7] and greater than 50 µM in experiment [8]. Also, the inhibition in experiment [4] came out at 19.7%; in experiment [5], 5.9%; in experiment [6] it was 48.5%.

Take `c1ccc(-c2cc(-c3ccsc3)c3c(n2)-c2ccccc2C3)cc1`: the IC50 in experiment [1] was 1.62 µM; in experiment [2] it was 29.8 µM; in experiment [7], 31.4 µM; in experiment [8], greater than 50 µM. Further, the inhibition stood at 3.4% in experiment [5] and 16.7% in experiment [6].

Consider `c1ccc(-c2cc(-c3ccncc3)c3c(n2)-c2ccccc2C3)cc1`, for which the half-maximal inhibitory concentration (IC50) in experiment [1], in experiment [2], in experiment [7] and in experiment [8] was greater than 50 µM each time. Further, in experiment [5], the inhibition worked out at 3.3%.

`COc1cc([C@@H]2c3cc4c(cc3[C@@H](O[C@@H]3O[C@@H]5CO[C@@H](C)O[C@H]5[C@H](O)[C@H]3O)[C@H]3COC(=O)[C@H]23)OCO4)cc(OC)c1O` [ETOPOSIDE] returned a half-maximal inhibitory concentration (IC50) in experiment [8] of 0.7 µM.

On to `Oc1ccc(-c2cc(-c3cccnc3)c3c(n2)-c2ccccc2C3)cc1`, for which the concentration for half-maximal inhibition (IC50) in experiment [1], in experiment [2], in experiment [7] and in experiment [8] was greater than 50 µM each time. Further, the inhibition in experiment [3] came to 2.4%; in experiment [5] it was 59.7%; in experiment [6], 28.3%.

Consider `c1ccc(-c2cc(-c3ccoc3)c3c(n2)-c2ccccc2C3)cc1`, for which the IC50 in experiment [1] was 46.5 µM; in experiment [2], 23.8 µM; in experiment [7] it was 1.52 µM; in experiment [8], 35.3 µM. Moreover, the inhibition in experiment [4] came to 15.1%; in experiment [5], 0%; in experiment [6], 19.6%.

Regarding `CC[C@@]1(O)C(=O)OCc2c1cc1n(c2=O)Cc2cc3ccccc3nc2-1` [CAMPTOTHECIN], the 50% inhibitory concentration (IC50) in experiment [2] was 0.41 µM; in experiment [7] it was 0.52 µM; in experiment [8], 0.31 µM.

`Oc1ccccc1-c1cc(-c2cccnc2)c2c(n1)-c1ccccc1C2`: the IC50 in experiment [1], in experiment [2], in experiment [7] and in experiment [8] was greater than 50 µM in each case. Also, the inhibition is 3.8% in experiment [3], 70.9% in experiment [5] and 3.5% in experiment [6].

In the case of `Oc1ccccc1-c1cc(-c2ccncc2)c2c(n1)-c1ccccc1C2`, the half-maximal inhibitory concentration (IC50) in experiment [1] is 39.6 µM; in experiment [2], greater than 50 µM; in experiment [7], greater than 50 µM; in experiment [8] it was greater than 50 µM. Also, the inhibition in experiment [3] is 2.3%; in experiment [5] it was 68.7%; in experiment [6] it was 5.1%.

`c1ccc(-c2cc(-c3ccccn3)c3c(n2)-c2ccccc2C3)cc1`: the half-maximal inhibitory concentration (IC50) is 13.2 µM in experiment [1], 18.7 µM in experiment [2], greater than 50 µM in experiment [7] and 44.5 µM in experiment [8]. In addition, the inhibition in experiment [5] was found to be 3.6%; in experiment [6] it was 16.4%.

As for `Oc1ccccc1-c1cc(-c2ccccn2)c2c(n1)-c1ccccc1C2`, the half-inhibitory concentration (IC50) in experiment [1], in experiment [2], in experiment [7] and in experiment [8] was greater than 50 µM each time. Moreover, the inhibition is 4.9% in experiment [3], 52.8% in experiment [5] and 9.1% in experiment [6].

As to `c1ccc(-c2cc(-c3cccs3)c3c(n2)-c2ccccc2C3)cc1`, the half-maximal inhibitory concentration (IC50) was 9.34 µM in experiment [1], 30.8 µM in experiment [2], greater than 50 µM in experiment [7] and 26.7 µM in experiment [8]. For the same compound, the inhibition in experiment [5] turned out to be 3.7%; in experiment [6], 16.8%.

The compound `COc1cccc2c1C(=O)c1c(O)c3c(c(O)c1C2=O)C[C@@](O)(C(=O)CO)C[C@@H]3O[C@H]1C[C@H](N)[C@H](O)[C@H](C)O1` [DOXORUBICIN HYDROCHLORIDE] had an IC50 in experiment [1] of 1.02 µM.

Turning to `c1ccc(-c2cc(-c3cccnc3)c3c(n2)-c2ccccc2C3)cc1`, the half-inhibitory concentration (IC50) in experiment [1], in experiment [2], in experiment [7] and in experiment [8] was greater than 50 µM in each case. Moreover, the inhibition in experiment [5] worked out at 4.1%.

With `Oc1ccc(-c2cc(-c3ccccn3)c3c(n2)-c2ccccc2C3)cc1`, the IC50 in experiment [1], in experiment [2], in experiment [7] and in experiment [8] was greater than 50 µM throughout. Besides, the inhibition came out at 4.7% in experiment [3], 61.2% in experiment [5] and 18.2% in experiment [6].

Values taken from ChEMBL document CHEMBL3596197, “Synthesis, topoisomerase I and II inhibitory activity, cytotoxicity, and structure-activity relationship study of 2-phenyl- or hydroxylated 2-phenyl-4-aryl-5H-indeno[1,2-b]pyridines” (Bioorg Med Chem, 2015).
